Measurements from different studies.
Each line is one published result; the experiments were not run side by side.
Target: Tyrosine-protein kinase Fgr (FGR, Homo sapiens, UniProt P09769)

SMILES	test	setting	remaining binding [%]
FC(F)(F)Oc1cccc(-c2cnc3ccc(-c4ccncc4)nn23)c1	cell-free assay, competition with immobilised ligand	5 µM	69
CC(=O)Nc1c(C(C)=O)c(=O)n(C)c2nc(-c3ccc(Cl)cc3Cl)c(-c3ccc(Cl)cc3)cc12	cell-free assay, competition with immobilised ligand	1 µM	100
F[C@@H]1CCN(c2nccc(-c3cnn4ncccc34)n2)C1	binding	1 µM	81
CNCc1ccccc1-c1csc([C@@H](C)Nc2nc(C)nc3cc(OC)c(OC)cc23)c1	cell-free assay, competition with immobilised ligand	1 µM	100
O=C(NCC1CCOCC1)c1n[nH]cc1NC(=O)c1c(F)cccc1F	binding, competition with immobilised ligand	1 µM	100
N[C@@H]1CCN(c2nccc(-c3cnn4ncccc34)n2)C1	binding	1 µM	100
O=C(NCCCN1CCOCC1)c1ccc(Nc2nccc(-c3cc4ccccc4s3)n2)cc1	cell-free assay, competition with immobilised ligand	1 µM	79
CCS(=O)(=O)c1cc2cc(C[C@](O)(CC(C)(C)c3ccc(F)cc3C(N)=O)C(F)(F)F)[nH]c2cn1	cell-free assay, competition with immobilised ligand	1 µM	100
O=C(NCCCN1CCOCC1)c1ccc(Nc2ncc(Cl)c(-c3ccc(Cl)s3)n2)cc1	cell-free assay, competition with immobilised ligand	1 µM	91
CN(C)c1ncc(F)c(-c2cnn3ncccc23)n1	binding	1 µM	88
COc1cnc(Nc2cccc(S(N)(=O)=O)c2)nc1N1CCN(c2ccccc2)C(=O)C1	binding, competition with immobilised ligand	1 µM	100
Cc1noc([C@H]2C[C@@H](c3ccc(C(F)(F)F)cc3)CN(C(=O)N3CCS(=O)(=O)C3)C2)n1	cell-free assay, competition with immobilised ligand	1 µM	100
c1cnn2ncc(-c3ccnc(N4CCC45COC5)n3)c2c1	binding	1 µM	100
c1cncc(-c2cccc(Nc3nccc(NC4CCCCC4)n3)c2)c1	binding, competition with immobilised ligand	10 µM	14
CN([C@@H]1CCc2c(CC(=O)O)c3ccccc3n2C1)S(=O)(=O)c1ccc(F)cc1	cell-free assay, competition with immobilised ligand	1 µM	93
CCN1CCN(Cc2ccc(C(=O)Nc3ccc(C)c(Oc4ccc5c(c4)CC(=O)N5)c3)cc2C(F)(F)F)CC1	binding, competition with immobilised ligand	1 µM	68
Nc1ncc2c(n1)-c1c([nH]c3ccc(C#CC4CC4)cc13)CCCC2	binding, competition with immobilised ligand	1 µM	100
C[C@@H]1CCN(c2nccc(-c3cnn4ncccc34)n2)C1	binding	1 µM	100
O=C(c1ccc(Nc2ncc(Cl)c(-c3ccc(Cl)s3)n2)cc1)N1CCC(N2CCCC2)CC1	cell-free assay, competition with immobilised ligand	1 µM	96
C[C@@H]1CN(c2cc(-c3nn(C)c4ccc(OC5(C)CC5)cc34)ncn2)C[C@H](C)O1	cell-free assay, competition with immobilised ligand	1 µM	90
CN(CCCC(F)(F)F)c1nccc(-c2cnn3ncccc23)n1	binding	1 µM	85
